Measurements as given in ChEMBL document CHEMBL1255424, “Antistaphylococcal activity of ACHN-490 tested alone and in combination with other agents by time-kill assay” (2010).

Assays:
Format in all cases: functional
[1] = test system: Staphylococcus aureus; assay: Antibacterial activity against vancomycin-intermediate Staphylococcus aureus isolate 1006 after 24 hrs by modified broth macrodilution method; conditions: isolate 1006, 24 h
In short: (§1)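 MIC read after 24 h incubation by modified broth macrodilution, validated per CLSI recommendations, against recent clinical MRSA isolates (hospital- and community-acquired, hVISA, VISA, VRSA). Daptomycin tests ran in Mueller-Hinton broth with added calcium.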

[2] = test system: Staphylococcus aureus; assay: Antibacterial activity against vancomycin-intermediate Staphylococcus aureus after 24 hrs by modified broth macrodilution method; in short: as §1
[3] = test system: Staphylococcus aureus; assay: Antibacterial activity against vancomycin-intermediate Staphylococcus aureus isolate 1016 after 24 hrs by modified broth macrodilution method; conditions: isolate 1016, 24 h; in short: as §1

Measured: MIC

CC(=O)NC[C@H]1CN(c2ccc(N3CCOCC3)c(F)c2)C(=O)O1 [LINEZOLID]
1 µg/mL: all assays above
